From ChEMBL document CHEMBL1687750, “Nonclinical pharmacokinetics of oseltamivir and oseltamivir carboxylate in the central nervous system” (Antimicrob Agents Chemother, 2009)

Assays:
[1] = Ratio of drug level in brain to plasma in non-perfused Sprague-Dawley rat at 30 mg/kg, iv; assay type: ADME, organism-based; parameters: dose 30 mg/kg, route intravenous; conditions: brain and plasma, read-out: BPR
How it was run: (§1)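 Nonfasted Sprague-Dawley rats given 30 mg/kg i.v. in 0.9% NaCl pH 4.0 by tail vein over 20–30 s. Terminal sampling under isoflurane at 5 min, 0.25, 0.5, 1, 2, 4 and 8 h (4–5 rats/time): plasma, CSF, and brain homogenate, with or without saline perfusion. LC-MS/MS. t1/2, Vss and ratios from noncompartmental analysis of pooled composite concentrations.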

[2] = Cmax ratio in cerebrospinal fluid to plasma in perfused Sprague-Dawley rat at 30 mg/kg, iv; assay type: ADME, organism-based, CSF/Plasma; parameters: dose 30 mg/kg, route intravenous; conditions: cerebrospinal fluid and plasma
How it was run: (§2)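 Nonfasted adult rats received 30 mg/kg in aqueous 0.9% NaCl (pH 4.0) by slow tail-vein injection over 20–30 s. Groups were sampled at 5 min and 0.25, 0.5, 1, 2, 4 and 8 h, with 4–5 rats per time point, under terminal isoflurane. Blood was taken by heart puncture and CSF from the cisterna magna. Brains were homogenized either unperfused or after transcardial saline perfusion. Samples were assayed by LC-MS/MS, and pooled composite data were analyzed noncompartmentally.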

Plasma [3] = assay: Cmax in non-perfused Sprague-Dawley rat plasma assessed as active metabolite oseltamivir carboxylate level at 30 mg/kg, iv; assay type: ADME, organism-based; parameters: dose 30 mg/kg, route intravenous; conditions: in vivo; how it was run: as §2
Cerebrospinal fluid = assay: Cmax in perfused Sprague-Dawley rat cerebrospinal fluid assessed as active metabolite oseltamivir carboxylate level at 30 mg/kg, iv; assay type: ADME, organism-based; parameters: dose 30 mg/kg, route intravenous; conditions: in vivo, BLD = below limit of detection; how it was run: as §2
Plasma [4] = assay: Terminal half life in non-perfused Sprague-Dawley rat plasma assessed as active metabolite oseltamivir carboxylate level at 30 mg/kg, iv; assay type: ADME, organism-based; parameters: dose 30 mg/kg, route intravenous; conditions: in vivo; how it was run: as §1
Plasma [5] = assay: Terminal half life in perfused Sprague-Dawley rat plasma assessed as active metabolite oseltamivir carboxylate level at 30 mg/kg, iv; assay type: ADME, organism-based; parameters: dose 30 mg/kg, route intravenous; conditions: in vivo; how it was run: as §1
[6] = Cmax ratio in brain to plasma in non-perfused Sprague-Dawley rat at 30 mg/kg, iv; assay type: ADME, organism-based; parameters: dose 30 mg/kg, route intravenous; conditions: brain and plasma; how it was run: as §2
[7] = Cmax ratio in brain to plasma in perfused Sprague-Dawley rat at 30 mg/kg, iv; assay type: ADME, organism-based; parameters: dose 30 mg/kg, route intravenous; conditions: brain and plasma; how it was run: as §2
[8] = AUC ratio in brain to plasma in non-perfused Sprague-Dawley rat at 30 mg/kg, iv; assay type: ADME, organism-based; parameters: dose 30 mg/kg, route intravenous; conditions: brain and plasma, read-out: Ratio AUC; how it was run: as §2
Rattus norvegicus = assay: Volume of distribution at steady state in Sprague-Dawley rat assessed as active metabolite oseltamivir carboxylate level at 30 mg/kg, iv; assay type: ADME, organism-based; parameters: dose 30 mg/kg, route intravenous; conditions: in vivo; how it was run: as §1
Plasma [9] = assay: AUC (0 to 8 hrs) after iv dose in perfused Sprague-Dawley rat plasma assessed as active metabolite oseltamivir carboxylate level at 30 mg/kg; conditions: in vivo
[10] = Prodrug conversion in human liver S9 fractions assessed as paranitrophenol generation rate assessed per mg of protein per min; assay type: ADME, subcellular, S9 fraction
[11] = Prodrug conversion in commercial brain S9 fractions assessed as paranitrophenol generation rate assessed per mg of protein per min; assay type: ADME
[12] = Prodrug conversion in 7 days old female rat brain S9 fractions assessed as oseltamivir carboxylate generation rate assessed per mg of protein per min; assay type: ADME, tissue-based
How it was run: (§3)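 S9 from brain or liver (rat S9 made by homogenizing tissue in ~4 ml Tris-sucrose buffer per g, supernatant after 9,000 × g at 10°C; pooled human brain and liver S9 also used), protein by bicinchoninic acid assay. Oseltamivir: triplicate, 10 μM 14C-oseltamivir final, 1.0 mg S9 protein, 100 mM Tris-HCl pH 7.4, 30 min at 37°C, quenched with TCA-acetonitrile.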

[13] = Prodrug conversion in 42 days old male rat brain S9 fractions assessed as oseltamivir carboxylate generation rate assessed per mg of protein per min; assay type: ADME, tissue-based
How it was run: (§4)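 Rat brain or liver S9 (9,000 × g supernatant; 1.0 mg protein) was incubated in triplicate with 10 µM 14C-oseltamivir (final) in 100 mM Tris-HCl pH 7.4 for 30 min at 37°C. Reactions were quenched with TCA-acetonitrile, and the fraction converted to OC was measured by radioflow HPLC with fractionation. Rate was calculated as (pmol/ml substrate × fraction hydrolyzed)/(mg protein/ml × time), minus the no-protein background.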

[14] = Prodrug conversion in 42 days old male rat liver S9 fractions assessed as oseltamivir carboxylate generation rate assessed per mg of protein per min; assay type: ADME, subcellular, S9 fraction; how it was run: as §4
[15] = Prodrug conversion in commercial brain S9 fractions assessed as oseltamivir carboxylate generation rate assessed per mg of protein per min; assay type: ADME; how it was run: as §3
[16] = Prodrug conversion in 7 days old male rat brain S9 fractions assessed as conversion of oseltamivir to oseltamivir carboxylate; assay type: ADME, tissue-based; how it was run: as §3
[17] = Prodrug conversion in 7 days old female rat brain S9 fractions assessed as conversion of oseltamivir to oseltamivir carboxylate; assay type: ADME, tissue-based; how it was run: as §3
[18] = Prodrug conversion in 42 days old male rat brain S9 fractions assessed as conversion of oseltamivir to oseltamivir carboxylate; assay type: ADME, subcellular, S9 fraction; how it was run: as §4
[19] = Prodrug conversion in 42 days old female rat brain S9 fractions assessed as conversion of oseltamivir to oseltamivir carboxylate; assay type: ADME, tissue-based; how it was run: as §4
[20] = Prodrug conversion in 7 days old male rat liver S9 fractions assessed as conversion of oseltamivir to oseltamivir carboxylate; assay type: ADME, subcellular, S9 fraction; how it was run: as §3
[21] = Prodrug conversion in 42 days old female rat liver S9 fractions assessed as conversion of oseltamivir to oseltamivir carboxylate; assay type: ADME, subcellular, S9 fraction; how it was run: as §4
[22] = Prodrug conversion in human liver S9 fractions assessed as conversion of oseltamivir to oseltamivir carboxylate; assay type: ADME, subcellular, S9 fraction; how it was run: as §3
[23] = Prodrug conversion in commercial brain S9 fractions assessed as conversion of oseltamivir to oseltamivir carboxylate; assay type: ADME; how it was run: as §3
[24] = Prodrug conversion in commercial liver S9 fractions assessed as conversion of oseltamivir to oseltamivir carboxylate; assay type: ADME, subcellular, Liver S9 fraction; how it was run: as §3
[25] = Prodrug conversion in 42 days old male rat liver S9 fractions assessed as paranitrophenol generation rate assessed per mg of protein per min; assay type: ADME, subcellular, S9 fraction
How it was run: (§5)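 Control esterase activity was measured by incubating 100 µM p-nitrophenyl acetate (final) with 0.05 mg rat brain or liver S9 protein in 1.5 ml Tris-HCl pH 7.4 for 1 min at 37°C. Reactions were quenched with acetonitrile, and product was quantified by HPLC-UV against external standards. The no-protein blank rate was subtracted, and rate was expressed per mg protein per min.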

[26] = Prodrug conversion in 7 days old female rat liver S9 fractions assessed as paranitrophenol generation rate assessed per mg of protein per min; assay type: ADME, subcellular, S9 fraction
[27] = Prodrug conversion in 7 days old female rat brain S9 fractions assessed as paranitrophenol generation rate assessed per mg of protein per min; assay type: ADME, tissue-based
[28] = Prodrug conversion in 42 days old male rat brain S9 fractions assessed as paranitrophenol generation rate assessed per mg of protein per min; assay type: ADME, tissue-based; how it was run: as §5
[29] = Clearance in Sprague-Dawley rat at 30 mg/kg, iv; assay type: ADME, organism-based; parameters: dose 30 mg/kg, route intravenous; conditions: in vivo; how it was run: as §2
[30] = Volume of distribution at steady state in Sprague-Dawley rat at 30 mg/kg, iv; assay type: ADME, organism-based; parameters: dose 30 mg/kg, route intravenous; conditions: in vivo, read-out: Vdss
How it was run: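 Nonfasted adult Sprague-Dawley rats received a single 30 mg/kg i.v. bolus in 0.9% NaCl (pH 4.0), injected slowly into the tail vein over 20–30 s. Plasma was sampled by cardiac puncture under isoflurane at 5 min and 0.25, 0.5, 1, 2, 4 and 8 h, with 4–5 rats per time point. Samples were assayed by LC-MS/MS. Vss was estimated by noncompartmental analysis of pooled composite data.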

[31] = AUC ratio in cerebrospinal fluid to plasma in Sprague-Dawley rat at 30 mg/kg, iv; assay type: ADME, organism-based; parameters: dose 30 mg/kg, route intravenous; conditions: cerebrospinal fluid and plasma, read-out: Ratio AUC; how it was run: as §2
[32] = AUC (0 to infinity) ratio in brain to plasma in non-perfused Sprague-Dawley rat at 30 mg/kg, iv; assay type: ADME, organism-based; parameters: dose 30 mg/kg, route intravenous; conditions: brain and plasma, read-out: Ratio AUC; how it was run: as §2

`CCC(CC)O[C@@H]1C=C(C(=O)O)C[C@H](N)[C@H]1NC(C)=O` [OSELTAMIVIR CARBOXYLATE] gave a Kp [1] of 0.02, a Kp [2] of 0.003 and a Cmax (Plasma [3]) of 6880 ng/mL. The Cmax (Cerebrospinal fluid) was “BLD”, the “beta t1/2” value (Plasma [4]) was 1.69 h and the “beta t1/2” value (Plasma [5]) was 1.71 h. It also gave a Kp [6] of 0.02, a Kp [7] of 0.01 and a Kp [8] of 0.01. The Vdss (Rattus norvegicus) was 0.8 L/kg and the AUC (Plasma [9]) was 12800.

Molecule `CCOC(=O)C1=C[C@@H](OC(CC)CC)[C@H](NC(C)=O)[C@@H](N)C1` [OSELTAMIVIR] has an Activity [10] of 574 nmol, an Activity [11] of 49 nmol and an Activity [12] of under 0.2 pmol/s. For the same molecule, the Activity [13] was 0.52 pmol/s, the Activity [14] was 2.11 pmol/s and the Activity [15] was 0.32 pmol/min/mg. For the same molecule, the Activity [16] was under 0.06%, the Activity [17] was under 0.06% and the Activity [18] was 0.16%. It also gave an Activity [19] of 0.18%, an Activity [20] of 0.1% and an Activity [21] of 0.41%. It also gave an Activity [22] of 3.57%, an Activity [23] of 0.1% and an Activity [24] of 3.79%. The Activity [25] was 1446 nmol, the Activity [26] was 538 nmol and the Activity [27] was 92 nmol. The Activity [28] was 112 nmol, the clearance [29] was 93.9 mL/min/kg and the Vd [30] was 3 L/kg. The Kp [31] was 0.09 and the Kp [32] was 0.24.
